From ChEMBL document CHEMBL1649455, “Antimicrobial susceptibility and mechanisms of resistance in Shigella and Salmonella isolates from children under five years of age with diarrhea in rural Mozambique” (2009) come the findings set out here.

Molecules are shown by their SMILES.

Assay [1] has as its system Salmonella sp. Briefly: Antimicrobial activity against Salmonella spp. harboring oxa-1-like gene assessed as resistant isolates by disk diffusion method. The format is functional. Summed up: (§1)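 Resistance genes were sought by PCR in isolates fully resistant to the matching antibiotic. One colony was boiled 10 min in water to make template. PCR used […] each primer, 0.4 mM dNTPs and Taq, for 30 cycles of 94°C 1 min, primer-specific annealing 1 min and 72°C 1 min, then 72°C for 10 min. Products were run on 1.5% agarose gels with ethidium bromide.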
A general note: In agar diffusion tests the substance spreads into inoculated agar from a disc or well.

Assay [2] relates to Shigella sonnei. In words: Antimicrobial activity against Shigella sonnei assessed as resistant isolates by disk diffusion method. Type of assay: functional. Summed up:
(§2)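 Isolates came from rectal swabs of children under five seen at MDH between July 2001 and July 2003. There were 109 Shigella and 40 Salmonella. Swabs were cultured on MacConkey, Salmonella-Shigella and XLD agars. Identity was confirmed biochemically and by API-20E. Shigella serogroups were assigned by slide agglutination. Salmonella serotypes were assigned with somatic and flagellar antisera.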

Assay [3] relates to Shigella flexneri. In words: Antimicrobial activity against Shigella flexneri harboring carb-like gene assessed as resistant isolates by disk diffusion method. Type of assay: functional. A digest of the protocol:
as §1

Assay [4] deals with Shigella flexneri. In words: Antimicrobial activity against Shigella flexneri harboring shv-like gene assessed as resistant isolates by disk diffusion method. Type of assay: functional.
In assay [5] the test system is Shigella flexneri. Briefly: Antimicrobial activity against Shigella flexneri harboring tem-like gene assessed as resistant isolates by disk diffusion method. Type of assay: functional.
Assay [6] in a line: Antimicrobial activity against Salmonella enterica serovar Infantis assessed as resistant isolates by disk diffusion method. Type of assay: functional, Salmonella enterica subsp. enterica serovar Infantis. Summed up:
as §2

In another assay the test system is Salmonella typhimurium. Briefly: Antimicrobial activity against Salmonella enterica serovar Typhimurium assessed as resistant isolates by disk diffusion method. The format is functional, Salmonella enterica subsp. enterica serovar Typhimurium. Summed up:
as §2

Assay [7] has as its system Salmonella sp. In words: Antimicrobial activity against Salmonella spp. harboring tem-like gene assessed as resistant isolates by disk diffusion method. Type of assay: functional.
Assay [8] concerns Shigella flexneri. Briefly: Antimicrobial activity against Shigella flexneri harboring oxa-2-like gene assessed as resistant isolates by disk diffusion method. The format is functional. Summed up: as §1
Assay [9] has as its system Shigella flexneri. Briefly: Antimicrobial activity against Shigella flexneri harboring oxa-5-like gene assessed as resistant isolates by disk diffusion method. Type of assay: functional. A digest of the protocol: as §1
Assay [10] concerns Shigella flexneri. Briefly: Antimicrobial activity against Shigella flexneri harboring oxa-1-like gene assessed as resistant isolates by disk diffusion method. The format is functional. A digest of the protocol: as §1
For assay [11], the system named is Salmonella sp. In words: Antimicrobial activity against Salmonella spp. harboring shv-like gene assessed as resistant isolates by disk diffusion method. Type of assay: functional. A digest of the protocol:
as §1

Assay [12] relates to Salmonella sp. In words: Antimicrobial activity against Salmonella spp. harboring carb-like gene assessed as resistant isolates by disk diffusion method. Type of assay: functional. A digest of the protocol: as §1
Assay [13] is described as follows: Antimicrobial activity against Salmonella enterica serovar Virchow assessed as resistant isolates by disk diffusion method. Type of assay: functional, Salmonella enterica subsp. enterica serovar Virchow. Summed up:
as §2

Assay [14] deals with Salmonella sp. In words: Antimicrobial activity against Salmonella spp. harboring oxa-2-like gene assessed as resistant isolates by disk diffusion method. The format is functional.
The test system of assay [15] is Salmonella sp. In words: Antimicrobial activity against Salmonella spp. harboring oxa-5-like gene assessed as resistant isolates by disk diffusion method. The format is functional. A digest of the protocol:
as §1

The next assay concerns Salmonella enterica. In words: Antimicrobial activity against Salmonella enterica clinical isolates assessed as resistant isolates by disk diffusion method. Type of assay: functional. A digest of the protocol: as §2
Assay [16] deals with Shigella flexneri. Briefly: Antimicrobial activity against Shigella flexneri assessed as resistant isolates by disk diffusion method. Type of assay: functional. A digest of the protocol: as §2
Assay [17] concerns Shigella flexneri. In words: Antimicrobial activity against Shigella flexneri harboring CAT gene assessed as resistant isolates by disk diffusion method. Type of assay: functional.
The subject of assay [18] is Salmonella sp. In words: Antimicrobial activity against Salmonella spp. harboring CAT gene assessed as resistant isolates by disk diffusion method. Type of assay: functional.
Assay [19] relates to Shigella flexneri. Briefly: Antimicrobial activity against Shigella flexneri harboring floR-like gene assessed as resistant isolates by disk diffusion method. The format is functional. Summed up:
as §1

Assay [20] has as its system Salmonella sp. In words: Antimicrobial activity against Salmonella spp. harboring cmlA-like gene assessed as resistant isolates by disk diffusion method. The format is functional.
Assay [21] has as its system Salmonella sp. Briefly: Antimicrobial activity against Salmonella spp. harboring floR-like gene assessed as resistant isolates by disk diffusion method. The format is functional.
The subject of assay [22] is Shigella flexneri. In words: Antimicrobial activity against Shigella flexneri harboring cmlA-like gene assessed as resistant isolates by disk diffusion method. The format is functional.
The subject of assay [23] is Shigella flexneri. Briefly: Antimicrobial activity against Shigella flexneri harboring tetA gene assessed as resistant isolates by disk diffusion method. Type of assay: functional.
For assay [24], the system named is Shigella sonnei. Briefly: Antimicrobial activity against Shigella sonnei harboring tetA gene assessed as resistant isolates by disk diffusion method. Type of assay: functional.
Assay [25] deals with Shigella sonnei. Briefly: Antimicrobial activity against Shigella sonnei harboring tetB gene assessed as resistant isolates by disk diffusion method. Type of assay: functional. A digest of the protocol: as §1
The test system of assay [26] is Salmonella sp. Briefly: Antimicrobial activity against Salmonella spp. harboring tetB gene assessed as resistant isolates by disk diffusion method. The format is functional.
The test system of assay [27] is Salmonella sp. In words: Antimicrobial activity against Salmonella spp. harboring tetG gene assessed as resistant isolates by disk diffusion method. The format is functional.
Assay [28] relates to Salmonella sp. Briefly: Antimicrobial activity against Salmonella spp. harboring tetA gene assessed as resistant isolates by disk diffusion method. Type of assay: functional.
The subject of assay [29] is Shigella flexneri. Briefly: Antimicrobial activity against Shigella flexneri harboring tetB gene assessed as resistant isolates by disk diffusion method. Type of assay: functional.
Assay [30] relates to Shigella flexneri. Briefly: Antimicrobial activity against Shigella flexneri harboring tetG gene assessed as resistant isolates by disk diffusion method. Type of assay: functional. Summed up: as §1
Assay [31] has as its system Shigella sonnei. In words: Antimicrobial activity against Shigella sonnei harboring tetG gene assessed as resistant isolates by disk diffusion method. Type of assay: functional. A digest of the protocol: as §1

`CC1(C)S[C@@H]2[C@H](NC(=O)[C@H](N)c3ccccc3)C(=O)N2[C@H]1C(=O)O` [AMPICILLIN]: the Activity in the assay with Salmonella sp. [1] was determined as 0%; in the assay on Shigella sonnei [2], 0%; in the assay with Shigella flexneri [3], 0%; in the assay with Shigella flexneri [4] it was 2%; in the assay with Shigella flexneri [5], 5%; in assay [6], 0%. Moreover, the Activity in the assay on Salmonella typhimurium is reported as 67%; in the assay on Salmonella sp. [7], 70%; in the assay on Shigella flexneri [8], 5%; in the assay with Shigella flexneri [9], 2%; in the assay on Shigella flexneri [10] it was 90%; in the assay on Salmonella sp. [11], 0%. Also, the Activity in the assay on Salmonella sp. [12] worked out at 0%; in assay [13] it was 0%; with Salmonella sp. [14], 0%; with Salmonella sp. [15], 20%; with Salmonella enterica it was 25%; in the assay with Shigella flexneri [16], 66%.

`O=C(N[C@H](CO)[C@H](O)c1ccc([N+](=O)[O-])cc1)C(Cl)Cl` [CHLORAMPHENICOL]: the Activity with Shigella sonnei [2] came out at 0%; in the assay on Shigella flexneri [17] it was 89%; with Salmonella sp. [18] it was 67%; in assay [6], 0%; in the assay with Salmonella typhimurium, 22%; in the assay on Shigella flexneri [19], 0%. Besides, the Activity with Salmonella sp. [20] amounted to 33%; with Salmonella sp. [21] it was 83%; in assay [13], 0%; in the assay with Shigella flexneri [22] it was 2%; with Salmonella enterica, 25%; in the assay with Shigella flexneri [16], 61%.

Take `CN(C)[C@@H]1C(O)=C(C(N)=O)C(=O)[C@@]2(O)C(O)=C3C(=O)c4c(O)cccc4[C@@](C)(O)[C@H]3C[C@@H]12` [TETRACYCLINE]: the Activity in the assay with Shigella sonnei [2] amounted to 93%; in the assay with Shigella flexneri [23], 2%; in the assay with Shigella sonnei [24] it was 71%; in the assay with Shigella sonnei [25], 0%; in [6], 0%; in the assay on Salmonella sp. [26] it was 0%. Moreover, the Activity was found to be 0% in the assay with Salmonella typhimurium; 0% in the assay on Salmonella sp. [27]; 33% in the assay on Salmonella sp. [28]; 98% in the assay with Shigella flexneri [29]; 0% in assay [13]; 22% with Shigella flexneri [30]. For the same molecule, the Activity in the assay with Salmonella enterica stood at 25%; in the assay with Shigella sonnei [31], 36%; in the assay on Shigella flexneri [16] it was 64%.
